Laboratory results taken from ChEMBL document CHEMBL4513216, “Probing the Open Global Health Chemical Diversity Library for Multistage-Active Starting Points for Next-Generation Antimalarials” (ACS Infect Dis, 2020).

Assay: Toxicity liver stage against HepG2, at 10uM
Format: cell-based
Set-up: test concentration 10 uM, cell line HepG2-A16-CD81EGFP
Conditions: human, HepG2-A16-CD81EGFP cells; read-out: INHIBITION
How it was run: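 Uninfected HepG2-A16-CD81EGFP cells, 3 × 10^3 per well, 1536-well, plated on prespotted compound at 10 μM final, parasite-free screening media added to match infected plates; puromycin 10 μM positive, DMSO 0.5% negative; run in parallel with 48 h PbLuc assay at 37 °C, 5% CO2; viability by CellTiter-Glo luminescence, normalized to controls.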

SMILES | cytotoxicity at 10 µM [%]
CO[C@H]1COCCN(C(=O)c2ccc(C(F)(F)F)cc2)C1 | 4.94
Cc1nccn1-c1ccc(=O)n(CCNC(=O)c2cccs2)n1 | -5.51
COCCN1CCN(c2ccc3ccc(C(=O)NC4CC4)cn23)CC1 | -4.37
CCS(=O)(=O)N1CCOC2(COCCN(C(C)=O)C2)C1 (stereo unspecified) | 15.7
Cc1nnc([C@@H]2C[C@H]3CN(C(=O)c4sccc4C)C[C@H]3O2)[nH]1 | 16
COCCCN1CCCCC12CC(=O)N(Cc1ccccn1)C2 (stereo unspecified) | 1.95
O=C1CC[C@@H]2[C@@H](CCN2C(=O)C2CCOCC2)N1CC1CC1 | 10.9
COc1cccc(S(=O)(=O)N2CCCc3c(OC)nn(C)c3C2)c1 | -120
CCOC(=O)c1cnn(-c2cc(Oc3cc(C)ccc3C)ncn2)c1N | 11.3
Cc1cnc(N2C(=O)CSC2c2ccccc2)s1 (stereo unspecified) | -1.14
CCc1nc(Nc2ccc(C(=O)NC)cc2)c2c(n1)c(C)nn2CC | 9.38
c1cn(-c2nccnc2C2CCCN(C3CCOCC3)C2)cn1 (stereo unspecified) | 4.19
CN(CC1CCOCC1)C1CCCN(c2ccccn2)C1 (stereo unspecified) | -0.48
CN(Cc1cnn(C)c1)CC(O)c1ccc2c(c1)OCCCO2 (stereo unspecified) | 2.85
Cc1ncc(C(=O)NCCNc2ncccn2)s1 | 3.79
Cc1noc(C(C)Nc2ccc3oc(C(C)C)nc3c2)n1 (stereo unspecified) | -7.84
CCn1ccnc1CN1CCN(C(C)C(=O)NCc2ccco2)CC1 (stereo unspecified) | 7.79
Cn1c(=O)n(C)c2cc(NS(=O)(=O)Cc3cccc(F)c3)ccc21 | 6.37
CCC(CO)NC(=O)Nc1ccc(OCC(F)(F)F)c(C)c1 (stereo unspecified) | 10.9
CC(C)(C)c1cc(=O)[nH]c(C2(N)CCCC2)n1 | 8.79
Cc1cc(CNC2(CO)CCOCC2)ccc1Br | 17.4

SMILES | cytotoxicity at 10 µM [%]
CCc1cc(=O)[nH]c(-c2ccc(NCCc3ccc(O)cc3)nc2)n1 | 61.1
CCC(C)(CO)NC(=O)Nc1cc2c(cc1SC)OCCO2 (stereo unspecified) | -10.5
CCOc1ccccc1N(C)C(=O)c1ccc(Cl)cn1 | 0.0381
O=C(NCC1(N2CCOCC2)CCSC1)Nc1ccccn1 (stereo unspecified) | 8.64
CCOc1cc(C)ccc1NS(=O)(=O)c1cc(C)c(C(=O)O)s1 | -6.44
CCN(CC(C)C#N)C(=O)CSc1ccc(C(F)(F)F)cn1 (stereo unspecified) | 9.81
Cc1cccc(S(=O)(=O)NC(=O)CCc2cscn2)c1 | 0.983
CCc1ccc(C(=O)N(CC)Cc2ccoc2)cc1S(C)(=O)=O | -4.89
O=C(NCCNC(=O)C1CCCCC1)NCCn1cccc1 | 2.89
CCN(CC)CCNC(=O)c1ccc(Cl)c(NS(C)(=O)=O)c1 | 5.53
Cc1noc(OCCOc2ccc(C#N)cc2)n1 | 0.00742
N#CCCN(Cc1cccnc1)C(=O)c1ccc(-n2cnnn2)cc1 | 4.59
CC1CCN(C(=O)NCC(=O)N(C)CC(F)(F)F)C1 (stereo unspecified) | 1.82
O=C(NC[C@H]1C[C@@H]2CN(C(=O)c3ccco3)C[C@@H]2O1)c1ccsc1 | -90.8
Cn1cc(CNC2CCc3c(ccc(=O)n3C)C2)cn1 (stereo unspecified) | -115
COc1nn(C)c2c1CCCN(C(=O)c1cnccn1)C2 | -84.3
CCCn1c(C)c(CC(=O)NC(C)CO)c2c1CC(C)(C)CC2=O (stereo unspecified) | -10.5
Cc1cc(-c2ccc(C(C)N3CCOCC3)cc2)cnc1N (stereo unspecified) | -2.36
CN(C)C(C(=O)N1CCN(CC(F)(F)F)CC1)c1ccccc1F (stereo unspecified) | -2.42
c1ccc(Cn2cccn2)c(CN2CCCCC2CCn2ccnc2)c1 (stereo unspecified) | -12
O=C(NCCCn1cnnc1)C1CCCN(C2CCCC2)C1 (stereo unspecified) | -0.121

SMILES | cytotoxicity at 10 µM [%]
CCOc1ccc(C(=O)N2CCCC(c3nccn3C)C2)cc1OCC (stereo unspecified) | -6.77
Cc1cc2[nH]c(CN3CCOC(C(F)(F)F)C3)cc(=O)n2n1 (stereo unspecified) | -21.2
CC(C1CCN(Cc2cnc(-c3cccs3)nc2)CC1)N(C)C (stereo unspecified) | -11.3
CC(=O)C1(c2ccccc2)CCN(C(=O)c2ccn3nnnc3c2)CC1 | -4.97
Cc1cccnc1N1CCN(Cc2cc(O)c3cccc(F)c3n2)CC1 | 2.2
O=C(NCCOc1ccccc1)C1NCCc2[nH]cnc21 (stereo unspecified) | 8.01
CC(C)(C)n1cc(C2=CCN(CCc3ccccn3)CC2)cn1 | -0.505
CCn1cc(CNc2ccc3nccnc3c2)cn1 | 1.42
NCCn1cc(C(=O)N2CCCCCC2c2cccc(F)c2)nn1 (stereo unspecified) | 8.48
O=C([C@@H](O)Cc1ccccc1)N1CCCn2cncc2C1 | 2.55
CCCc1nc(C(=O)N2CCN(C(=O)OC)CC2)cs1 | -9.85
CC(C)N1CCC(Cc2cc(-c3ccccc3C(=O)O)ncn2)CC1 | -5.28
CCOc1ncccc1NC(=O)N1CCN(Cc2ccncc2)CC1 | -2.54
CC1CN(C)CCN1CC(=O)NCCOc1ccc2c(c1)OCO2 (stereo unspecified) | -6.66
c1csc(-c2nc(CNC3CCc4ncnn4C3)co2)c1 (stereo unspecified) | -5.69
Cc1cc(C)n(CC2CN(CCOc3cccc(F)c3)CCO2)n1 (stereo unspecified) | -7.44
CN(CC(=O)N1CCN(c2ccccc2F)CC1)c1cnccn1 | -0.341
CN(Cc1nnc(-c2ccco2)o1)C1CCCN(c2cccnn2)C1 (stereo unspecified) | -7.39
COc1cccc(COCC(=O)N2CCCC(n3ccnc3C)C2)c1 (stereo unspecified) | -7.77
Clc1ccccc1-c1nc(CNCCn2cccn2)cs1 | -3.45
Cc1nn(C)c(Cl)c1C1CCCN1C(=O)c1cc(Cl)c[nH]1 (stereo unspecified) | -6.83

SMILES | cytotoxicity at 10 µM [%]
Cc1cccc(C(=O)NCc2ccnc(N(C)C)c2)n1 | 3.22
Cn1cnnc1C1CCCN(C(=O)NCCNc2ccccn2)C1 (stereo unspecified) | 2.21
CS(=O)(=O)N1CCO[C@@H]2CN(Cc3ccncc3)C[C@@H]2C1 | 4.5
Cc1occc1C(=O)N1CCOCC2(CCN(Cc3nccs3)C2)C1 (stereo unspecified) | -6.34
Cc1cccc(CN2C(=O)CCC23CCN(C(=O)N2CCCC2)CC3)n1 | 4.56
O=C(c1ccc[nH]1)N1CCn2cc(CN3CCCC3)nc2C1 | 3.09
Fc1cnc(N2CC[C@@H]3O[C@@H](COCc4ccccn4)CC[C@@H]32)nc1 | 1.9
c1cnc(N2CC3(CCN(CC4CCOC4)CC3)c3ccccc32)nc1 (stereo unspecified) | -6.78
CN(C)CC(=O)N1CCC2(CC1)Cc1ccccc1CN(C)C2=O | -2.96
Fc1cccc(CN2C[C@@H]3CN(Cc4ccccn4)C[C@@H]3C2)c1 | -1.07
N#Cc1cccc(C(=O)N2CCc3c(COCC4CC4)cncc3C2)c1 | 8.25
COc1ccc(CN2CCC3(CC2)CC(CC(=O)NC(C)C)CO3)cc1 (stereo unspecified) | -1.27
CN1CCC(NC(=O)[C@H]2CC[C@@H]3[C@@H](CCN3c3ncccn3)O2)CC1 | 7.43
c1coc(CN2CCC3(CCOCC3COCC3CC3)CC2)c1 (stereo unspecified) | 2.79
Cc1occc1C(=O)N1CCO[C@H]2[C@H](Oc3cccnc3)CC[C@@H]21 | -93.4
CC(=O)c1cc(C(=O)N2CC[C@H]3CC[C@@H](C2)N3C)c(=O)[nH]c1C | 11.4
O=S(=O)(c1cccnc1)N1C[C@H]2CC[C@@H](C1)N(Cc1ccccc1)C2 | -5.79
CN(C)c1nc2cn(C3CCSCC3)c(=O)c-2c[nH]1 | 8.56
